Test system: MS2 coat protein
Assay: apparent Kd, MS2 coat protein; higher = weaker binding; RNA-MaP array; FMN 200 µM where present
In short: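 The apparent Kd comes from binding curves fitted cluster by cluster, filtered, and summarised as a median. Those curves followed SNAP-549-labelled MS2 coat protein from 0.7 or 1.5 nM, doubling to 3 µM, on Illumina sequencing-chip clusters where stalled E. coli RNA polymerase had transcribed the designs, without and then with constant ligand. The buffer was 100 mM Tris-HCl pH 7.5, 80 mM KCl, 4 mM MgCl2, BSA, DTT, yeast tRNA and Tween-20, and green signal was normalised to red-channel RNA signal and control-cluster median Fmax.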

[1] = designed as: ON switch for flavin mononucleotide, no ligand
[2] = ligand present: flavin mononucleotide, designed as: ON switch for flavin mononucleotide
[3] = designed as: OFF switch for flavin mononucleotide, no ligand
[4] = ligand present: flavin mononucleotide, designed as: OFF switch for flavin mononucleotide

| Sequence | apparent Kd [1] | apparent Kd [2] | apparent Kd [3] | apparent Kd [4] |
| --- | --- | --- | --- | --- |
| AUGGAUAUCACAGGAUAUGCUAUGGAUACCAUAGCAGAAGGGUGAUCCAUCCUAUGGCUGCACAUGAGGAUCACCCAUGUGUCC | 107 nM | 11.1 nM |  |  |
| CCUGGUUGGUAAGGAUAUCCUACACUAUUCUGACCCGUGCAAGCUACAUGAGGAUCACCCAUGUGGGAGAAGGUGCGUCAACGU |  |  | 12.8 nM | 12 nM |
| ACUGUGUGAGGAUAUCUACGCCAUGUCUUUGACAUGGCGCAAGAGAAGGCACAUGAGGAUCACCCAUGUACUUC |  |  | 18.4 nM | 39.2 nM |
| UUUUCGGCAGGAUAUACAUGAGGAUCACCCAUGUAAAUUUUUCGUUUAACUUGAAUGUGUAGAAGGGCCAUUUU |  |  | 23.3 nM | 23.6 nM |
| UCGAUAAGGAGAGGAUAUGGACAUGAGGAUCACCCAUGUACAUGGGAAUAUAUACUGAAUUUUUACUAGAAGGCUUACAUAAUU |  |  | 16.4 nM | 14.8 nM |
| CUCGAGUUAGGAUAUCGAACGUAACAAGCGGAAACUCCCGCCGAGAAGGAACAUGAGGAUCACCCAUGUGAAAC |  |  | 14.9 nM | 18.3 nM |
| AUUUAUGUCAUAGGAUAUAUAAAUAAAUUUAUAACAUGAGGAUCACCCAUGUACUUUGGUAUGAGGUAGAAGGAUGAUAAGAAU | 49.6 nM | 31.9 nM |  |  |
| CAUGUCCUCACAGGAUAUGCUGGACUUUGUCCAGCAGAAGGGUGAACAUGAGGAUCACCCAUGUAAAGGACAUGUAUAUUUAAU | 1080 nM | 84.3 nM |  |  |
| UGUCGGAGCAGAGGAUAUUACAUGAGGAUCACCCAUGUAUGAACCAAUAGCUGGAAACAGCAAUGUAAGAAGGCUGCUCCGACU |  |  | 13 nM | 174 nM |
| AGGUAACAUGAGGAUCACCCAUGUCAGGAUAUCAUGAAGAGGAGAUUAGAGGAGAGGUUGAGAAGGGACUAUAU |  |  | 76 nM | 57.4 nM |
| GGUUGACAAAGUCAACCAUAACGAACAUGAGGAUCACCCAUGUAGGAUAUGCUACUCAAAGAGUAGCAGAAGGACAUGUGUCUU |  |  | 32.6 nM | 161 nM |
| AAAUAACCUAGCAAAAUUUCCUCACAUGAGGAUCACCCAUGUAGAAGGUUAACCUAAUAUAGGAUAAAGGAUAUACGUGCUAGG |  |  | 7.58 nM | 19.9 nM |
| UAUAUAUAGUAAGGAUAUGUAUAUAUUUUAUAAACAGAAGGUACUGACAUGAGGAUCACCCAUGUUUUAGUGUGGGCAUGUAGA |  |  | 72.1 nM | 109 nM |
| UCAGUAGAGUCAGGAUAUACGAAAGUAGAUCCUUACAUGAGGAUCACCCAUGUAGAAGGGACUCUACUGUAAGUCGGAAACGAC |  |  | 14.1 nM | 69.1 nM |
| AUGAGGUCAGGAUAUGCAUGGCGGGACUUGCGUCGUGGCGUGCAGAAGGGACAUGAGGAUCACCCAUGUGGAGA |  |  | 104 nM | 325 nM |
| UACUUGUCAGGAUAUCUUACAUUAACAUCGUAGUUACCGUUGGAGAAGGGACAUGAGGAUCACCCAUGUUUGGC |  |  | 32 nM | 54.9 nM |
| GCUGGACAUGAGGAUCACCCAUGUGAGGAUAUCGGCUGGUACGUGUUGGCUGGCAUCUCGAGAAGGCACAUAGU |  |  | 32.8 nM | 42.4 nM |
| AAUUCGUCAGGAUAUGCAUGUAAUUGUUACAUUUCUCCGUUGCAGAAGGGACAUGAGGAUCACCCAUGUAAGUC |  |  | 29.7 nM | 28.7 nM |
| AAGGUGUAAGGAUAUGCUGCUCGUCACUUGCGUGAUGAGUAGCAGAAGGUACAUGAGGAUCACCCAUGUAAAGA |  |  | 32.5 nM | 38.2 nM |
| UAUGUCUUUGUGAGGAUAUACUUUGUUUGGUCGUAGUAGAAGGCACAUGAGGAUCACCCAUGUAGAUUUUUGGU |  |  | 23.1 nM | 36.1 nM |
| AGCUAGUCAGGAUAUACGAACAUGUCGCCCGACGUGAAGGGACAUGAGGAUCACCCAUGUAGAAGGGACUAGCA |  |  | 135 nM | 348 nM |

From the EternaBench riboswitch data
